Assay results as given in publication PMC3992281 (Journal of neurochemistry, 2013).

How the values were obtained:
Format in all cases: cell-based, rat
[1] = system: nicotine-triggered uptake of 45Ca2+ in PC12 cells; assay: Nicotinic cholinergic signal transduction: 45Ca2+ uptake; conditions: nicotine 60 µM, 45Ca2+ 2 µCi/ml, 5 minutes
Summary of the method: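 PC12 cells were plated on poly-L-lysine-coated dishes 2 days ahead and rinsed every 15 min for 1 h at 37°C in secretion buffer (150 mM NaCl, 5 mM KCl, 2 mM CaCl2, 10 mM Hepes, pH 7.4). Cells were exposed to ⁴⁵Ca²⁺ with drugs in Ca²⁺-free buffer for 5 min at room temperature. Uptake was stopped with ice-cold 1 mM LaCl3, followed by lysis and scintillation counting (cpm/well). Results are mean ± SEM.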

[2] = system: nicotinic cholinergic-stimulated catecholamine release in PC12 cells; assay: Nicotine-stimulated norepinephrine secretion from PC12 cells
Summary of the method: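 PC12 cells were washed, then stimulated with nicotine (60 µM) in secretion medium in the presence of graded concentrations of the CHGB-derived test peptide. Maximal effect was taken at 10 µM peptide. Human CHGA[352–372] served as the positive control. Norepinephrine release was measured and each experiment was repeated 3 times.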

[3] = system: membrane depolarization-stimulated catecholamine release in PC12 cells; assay: KCl; conditions: KCl 55 mM, CHGB full-length or plasmin-digested, repeated 3 times
Summary of the method: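 Rat PC12 cells (passage 10–25) grown in high-glucose DMEM with 10% horse serum and 5% FBS at 37°C in 6% CO2. After washing, cells were stimulated with KCl (55 mM) in secretion medium, with recombinant human CHGB (3.0 µM), either full-length or pre-digested with plasmin (10 µM CHGB, 2 µM plasmin, Tris-Cl pH 8.0, 150 mM NaCl, 1 hr). Three experiments.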

| Molecule | inhibition of nicotine-stimulated uptake of 45Ca2+ [1] | efficacy (maximal effect), inhibition of nicotinic cholinergic secretion ([2]; nicotine 60 µM, at 10 µM peptide) | IC50 ([2]; read-out: potency (IC50) to inhibit nicotinic cholinergic-stimulated catecholamine secretion, nicotine 60 µM, repeated 3 times) [nM] | reduction of membrane depolarization-stimulated catecholamine release [3] |
| --- | --- | --- | --- | --- |
| catestatin | ~ 82% | ~ 100% | 450 |  |
| CHGB: purified human recombinant mature CHGB (657 residues) with carboxy-terminal … tag, expressed in E. coli (protein, UniProt P05060 21-677, looked up, C-terminal tag) Secretogranin-1: MPVDNRNHNEGMVTRCIIEVLSNALSKSSAPPITPECRQVLKTSRKDVKDKETTENENTKFEVRLLRDPADASEAHESSSRGEAGAPGEEDIQGPTKADTEKWAEGGGHSRERADEPQWSLYPSDSQVSEEVKTRHSEKSQREDEEEEEGENYQKGERGEDSSEEKHLEEPGETQNAFLNERKQASAIKKEELVARSETHAAGHSQEKTHSREKSSQESGEETGSQENHPQESKGQPRSQEESEEGEEDATSEVDKRRTRPRHHHGRSRPDRSSQGGSLPSEEKGHPQEESEESNVSMASLGEKRDHHSTHYRASEEEPEYGEEIKGYPGVQAPEDLEWERYRGRGSEEYRAPRPQSEESWDEEDKRNYPSLELDKMAHGYGEESEEERGLEPGKGRHHRGRGGEPRAYFMSDTREEKRFLGEGHHRVQENQMDKARRHPQGAWKELDRNYLNYGEEGAPGKWQQQGDLQDTKENREEARFQDKQYSSHHTAEKRKRLGELFNPYYDPLQWKSSHFERRDNMNDNFLEGEEENELTLNEKNFFPEYNYDWWEKKPFSEDVNWGYEKRNLARVPKLDLKRQYDRVAQLDQLLHYRKKSAEFPDFYDSEEPVSTHQEAENEKDRADQTVLTEDEKKELENLAAMDLELQKIAEKFSQRG |  |  |  | ~ 23% |
